According to article PMC2906681 (Biochemical pharmacology, 2010):
Where a chain is given by its changes, count along the chain named. Values belong to the compound of their own block, whether it stands above or below them.

Columns and labels:
Shp1 = settings: cited from earlier work
most of other PTPs = settings: cited from earlier work
Shp2 [1] = molecular target: T1, Shp2 (Homo sapiens, UniProt Q06124); assay: Cell-based Shp2 inhibition assays
T1 sequence (Q06124 1-593): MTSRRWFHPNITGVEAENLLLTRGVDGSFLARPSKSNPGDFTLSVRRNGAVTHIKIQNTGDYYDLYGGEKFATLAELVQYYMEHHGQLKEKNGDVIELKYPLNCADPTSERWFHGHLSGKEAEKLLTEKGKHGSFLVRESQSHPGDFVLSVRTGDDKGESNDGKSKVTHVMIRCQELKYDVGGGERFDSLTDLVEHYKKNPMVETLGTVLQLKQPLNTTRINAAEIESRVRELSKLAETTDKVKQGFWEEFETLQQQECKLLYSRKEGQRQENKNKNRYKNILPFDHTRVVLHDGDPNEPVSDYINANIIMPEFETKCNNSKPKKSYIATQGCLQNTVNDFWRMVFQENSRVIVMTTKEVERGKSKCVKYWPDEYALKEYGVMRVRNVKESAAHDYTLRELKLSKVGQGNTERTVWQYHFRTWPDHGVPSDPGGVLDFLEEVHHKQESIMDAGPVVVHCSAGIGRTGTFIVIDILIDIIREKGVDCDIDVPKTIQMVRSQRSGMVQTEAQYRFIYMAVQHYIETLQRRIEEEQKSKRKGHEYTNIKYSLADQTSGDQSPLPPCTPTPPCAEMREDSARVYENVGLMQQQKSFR

Shp2^E76K = molecular target: T2, Shp2^E76K (Homo sapiens, UniProt Q06124, E76K); assay: Shp2^E76K PTP activity in immune complexes from TF-1/Shp2^E76K cells; assay type: cell-based; settings: GM-CSF-free medium
T2 sequence (Q06124 1-593 E76K): T1 sequence (Q06124 1-593) with E76K
In short: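 TF-1/Shp2E76K cells were treated in GM-CSF-free RPMI1640/10% FBS with test compound at various concentrations. Flag-Shp2E76K was immunoprecipitated with anti-Flag M2/protein G (0.2 mg lysate, 2 h, 4 °C) and washed. Complexes were incubated with 50 µM DiFMUP for 20 min at room temperature, and fluorescence was measured. Part of each immunoprecipitate was blotted for Shp2. Two experiments.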

Shp2 [2] = molecular target: T1, Shp2; assay: EGF-stimulated Shp2 PTP activity in immune complexes from MDA-MB-468 cells; assay type: cell-based; settings: EGF 50 ng/ml 10 min
In short: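 Sub-confluent MDA-MB-468 cells were serum-starved 18 h in DMEM/0.1% BSA, pretreated overnight with test compound (20 or 100 µM), then EGF-stimulated (50 ng/ml, 10 min). Lysate (0.2 mg, Hepes pH 7.4 PTP lysis buffer) was immunoprecipitated with anti-Shp2/protein G for 2 h at 4 °C and washed. Complexes were reacted with 50 µM DiFMUP for 20 min at room temperature, and DiFMU fluorescence was read. Pellets were immunoblotted for Shp2. Two experiments, duplicates.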

[3] = molecular target: T3, His-tagged Shp2 (amino acids 1–525) (Homo sapiens, UniProt Q06124); assay: Surface plasmon resonance; settings: SPR, 1:1 binding model
T3 sequence (Q06124 1-525): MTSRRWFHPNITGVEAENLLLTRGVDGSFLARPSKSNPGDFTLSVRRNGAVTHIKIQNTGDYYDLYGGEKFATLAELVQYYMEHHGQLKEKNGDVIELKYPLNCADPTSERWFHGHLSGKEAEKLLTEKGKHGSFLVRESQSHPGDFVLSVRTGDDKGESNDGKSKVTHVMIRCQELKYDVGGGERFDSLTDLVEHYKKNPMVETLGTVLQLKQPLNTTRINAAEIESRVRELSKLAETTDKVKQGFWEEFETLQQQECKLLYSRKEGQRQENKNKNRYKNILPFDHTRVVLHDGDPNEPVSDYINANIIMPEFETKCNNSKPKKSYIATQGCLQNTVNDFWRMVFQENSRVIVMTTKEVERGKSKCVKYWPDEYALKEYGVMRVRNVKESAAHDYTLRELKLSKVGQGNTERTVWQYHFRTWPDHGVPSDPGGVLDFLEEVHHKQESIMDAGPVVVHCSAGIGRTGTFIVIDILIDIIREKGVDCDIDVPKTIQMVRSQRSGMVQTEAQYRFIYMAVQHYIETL

[4] = molecular target: T4, non-fusion Shp2 PTP protein (Homo sapiens, UniProt Q06124); assay: Enzyme kinetics analysis of Shp2 PTP inhibition; assay type: biochemical; settings: Lineweaver-Burk, AIC comparison
T4 sequence (Q06124 247-517 limits assumed): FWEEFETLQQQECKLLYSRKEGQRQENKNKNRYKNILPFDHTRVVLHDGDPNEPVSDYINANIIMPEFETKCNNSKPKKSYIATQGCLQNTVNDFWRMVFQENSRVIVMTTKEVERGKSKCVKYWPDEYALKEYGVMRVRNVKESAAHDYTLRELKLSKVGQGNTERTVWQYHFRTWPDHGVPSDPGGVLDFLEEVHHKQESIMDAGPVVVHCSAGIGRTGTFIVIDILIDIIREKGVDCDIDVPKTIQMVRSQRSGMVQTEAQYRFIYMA

TF-1/Shp2^E76K cells [5] = assay: Fluorescence uptake assay; assay type: in vitro ADME; settings: 5 h incubation, ex/em 485/535 nm
In short: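 TF-1/Shp2E76K cells (6 × 10^5 in 1 ml RPMI1640/10% FBS) were incubated 5 h at 37 °C/5% CO2 with test compound or DMSO. Fluorescence (485/535 nm) was read in the whole suspension, then in cell-free medium (supernatant plus washes) and in twice-washed pellets. Fraction totals were expressed relative to the 100 µM suspension, set as 100%. Two duplicate experiments (n = 4).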

cells = assay: Confocal laser scanning microscopy of compound uptake; assay type: in vitro ADME; settings: 25 µM, 3 h
In short: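 TF-1/Shp2E76K cells grown in glass-bottom dishes were exposed to test compound at 25 µM for 3 h, then Hoechst 33342 (5 µg/ml) was added. Internal confocal sections were imaged with a 63X/1.40NA oil objective (2,520×), using 458 nm argon and 405 nm diode excitation with tunable emission filters. Compound fluorescence was viewed green.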

TF-1/Shp2^E76K cells [6] = assay: Cell growth assay; assay type: cell-based
In short: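 TF-1/Shp2E76K cells were plated at 1,000 cells/well in triplicate in RPMI1640/10% FBS without GM-CSF, with test compound. The compound volume was ≤0.1% of the total. Cells were incubated 4 days at 37 °C/5% CO2, then relative viable cell number was read with CellTiterGlo. Data came from two triplicate experiments.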

TF-1/Shp2^E76K cells [7] = assay: EB/AO staining apoptosis assay; assay type: cell-based; settings: 3 days, base level 4.2%
pErk1/2 and Bcl-XL = pErk1/2 and Bcl-XL immunoblotting in TF-1/Shp2^E76K cells; assay type: cell-based; settings: concentration-dependent
[8] = test system: paxillin dephosphorylation; assay: EGF-induced paxillin tyrosine dephosphorylation in MDA-MB-468 cells; assay type: cell-based; settings: 20 µM, 2 h; EGF 50 ng/ml 10 min
In short: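 Serum-starved MDA-MB-468 cells received test compound (20 µM, 2 h) and/or EGF (50 ng/ml, 10 min). Cells were lysed on ice in Tris buffer (pH 7.5) containing Na3VO4, NaF, pyrophosphate and protease inhibitors. Paxillin was immunoprecipitated, resolved by SDS-PAGE and immunoblotted with anti-phosphotyrosine and anti-paxillin antibodies.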

[9] = molecular target: T5, GST-Shp2 PTP domain protein (Homo sapiens, UniProt Q06124); assay: In vitro Shp2 PTP activity inhibition assay; assay type: biochemical
T5 sequence (Q06124 247-517 limits assumed): T4 sequence (Q06124 247-517 limits assumed)

[10] = test system: STAT1 tyrosine phosphorylation; assay: IFN-γ-stimulated STAT1 tyrosine phosphorylation in HT-29 cells; assay type: cell-based; settings: 20 µM, 2 h pre-treatment, IFN-γ 20 U/ml
Erk1/2 activation = assay: EGF-stimulated Erk1/2 activation in MDA-MB-468 cells; assay type: cell-based; settings: 0–20 µM tested, EGF 2 ng/ml 5 min
In short: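 Serum-starved MDA-MB-468 cells were pretreated with test compound (0–20 µM), then stimulated with EGF (2 ng/ml, 5 min). Cleared lysates were immunoblotted for dual-phosphorylated Erk1/2 and total Erk1/2.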

MDA-MB-468 cells = assay: Transwell cell migration assay; assay type: cell-based; settings: EGF 10 ng/ml, 16 h
ISRE-luciferase reporter = assay: ISRE luciferase reporter assay in HT-29 cells; assay type: cell-based
In short: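 HT-29 cells (5 × 10^5 per well) were co-transfected by lipofection with 1.6 µg pISRE-Luc and 0.4 µg β-gal plasmids. They were then stimulated with 50 U/ml IFN-γ for 6 h or left unstimulated. Luciferase was normalized to β-galactosidase activity; two duplicate experiments (n = 4).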

p21 = p21 expression in HT-29 cells; assay type: cell-based; settings: 12.5 µM with IFN-γ, 24 h, versus IFN-γ alone
In short: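 HT-29 cells were treated 24 h with IFN-γ at indicated amounts, with or without test compound at 12.5 µM. Cell lysates were immunoblotted for p21, with β-actin as loading reference.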

HT-29 cells = assay: Cell growth assay; assay type: cell-based; settings: for fraction of inhibition: 4 days
In short: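 HT-29 cells at 1,000 cells/well, in triplicate, in RPMI1640/10% FBS with IFN-γ (100 U/ml) and/or test compound or vehicle. Compound volume kept ≤0.1% of total. Incubated 4 days at 37 °C/5% CO2. Relative viable cell number was read by CellTiterGlo luminescence. Synergism of the two agents was calculated with the Bliss definition.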

Compound: O=C(O)c1cc(O)c(=O)c2c(O)c(O)ccc2c1 [DCA, 7-deshydroxypyrogallin-4-carboxylic acid]
- Shp1 inhibition compared with Shp2 (Shp1): same potency

Compound: O=C1C(=NNc2ccc(S(=O)(=O)O)cc2)C(c2ccc([N+](=O)[O-])cc2)=NN1c1ccccc1 [PHPS1, phenylhydrazonopyrazolone sulfonate 1]
- selectivity against Shp1 (Shp1): 14 fold
- selectivity against most of other PTPs (most of other PTPs): > 10

- activity in cell-based Shp2 inhibition assays (Shp2 [1]): no detectable activity
- Shp2^E76K PTP activity in treated cells (Shp2^E76K): no decrease
- effect on EGF-stimulated Shp2 PTP activity (Shp2 [2]; 100 µM pre-treatment overnight): did not affect
- association rate Ka [3]: 22400 M⁻¹ s⁻¹
- best fitted inhibition model [4]: competitive inhibition model
- fluorescent signal associated with the cell pellets (TF-1/Shp2^E76K cells [5]): only trace amount
- green fluorescence in confocal images of internal sections of cells (cells): did not have green fluorescence
Compound: O=C1Nc2ccc(S(=O)(=O)NCc3ccc(F)cc3)cc2/C1=N/Nc1cccc(C(=O)O)c1 [SPI-112, (Z)-3-(2-(5-(N-(4-fluorobenzyl)sulfamoyl)-2-oxoindolin-3-ylidene)hydrazinyl)benzoic acid]
- effect on viable cells (TF-1/Shp2^E76K cells [6]; GM-CSF-free medium, 4 days): did not affect

- Shp2^E76K PTP activity in treated cells (Shp2^E76K): lower Shp2^E76K PTP activity
- reduction of EGF-stimulated Shp2 PTP activity (Shp2 [2]; 20 µM pre-treatment overnight): 77%
- IC50 [9]: > 100 µM
- fluorescent signal associated with the cell pellets (TF-1/Shp2^E76K cells [5]): substantial amount
- green fluorescence in confocal images of internal sections of cells (cells): readily detectable
Compound: COC(=O)c1cccc(N/N=C2\C(=O)Nc3ccc(S(=O)(=O)NCc4ccc(F)cc4)cc32)c1 [SPI-112Me, (Z)-3-(2-(5-(N-(4-fluorobenzyl)sulfamoyl)-2-oxoindolin-3-ylidene)hydrazinyl)benzoic acid methyl ester]
- apoptotic cells (TF-1/Shp2^E76K cells [7]; 12.5 µM): 9.3%
- apoptotic cells (TF-1/Shp2^E76K cells [7]; 25 µM): 18.8%
- amounts of pErk1/2 and Bcl-XL (pErk1/2 and Bcl-XL): reduced
- effect on EGF-induced paxillin tyrosine dephosphorylation [8]: prevented
- effect on IFN-γ-stimulated STAT1 tyrosine phosphorylation [10]: increased amount of tyrosine-phosphorylated STAT1
- concentration at which inhibition of EGF-stimulated pErk1/2 signal was observed (Erk1/2 activation): 10 µM
- reduction of EGF-stimulated cell migration (MDA-MB-468 cells; 12.5 µM): 62%
- effect on EGF-stimulated cell migration (MDA-MB-468 cells; 25 µM): completed blocked
- activation of ISRE luciferase activity (ISRE-luciferase reporter; 10 µM SPI-112Me plus IFN-γ 50 U/ml): 54%
- activation of ISRE luciferase activity (ISRE-luciferase reporter; 25 µM SPI-112Me plus IFN-γ 50 U/ml): 98%
- IC50 (TF-1/Shp2^E76K cells [6]; 96 h, read-out: concentration giving a 50% decrease in viable cells): 10 µM
- p21 expression (p21): higher levels of p21
- fraction of inhibition (HT-29 cells; 6.25 µM SPI-112Me alone): 0.32
- fraction of inhibition (HT-29 cells; 6.25 µM SPI-112Me plus IFN-γ 100 U/ml): 0.57
- fraction of inhibition (HT-29 cells; 12.5 µM SPI-112Me alone): 0.71
- fraction of inhibition (HT-29 cells; 12.5 µM SPI-112Me plus IFN-γ 100 U/ml): 0.84
- combination effect with IFN-γ on inhibition of cell growth (Bliss) (HT-29 cells; IFN-γ 100 U/ml plus SPI-112Me): synergistic

Compound: IFN-γ: interferon-γ, cytokine used to stimulate STAT1 signaling in HT-29 cells
- activation of ISRE luciferase activity (ISRE-luciferase reporter; IFN-γ 50 U/ml alone, 6 h): 26%
- fraction of inhibition (HT-29 cells; IFN-γ 100 U/ml alone): 0.18
